Each structure is given as a SMILES string. Calls of active or inactive are those of the source. No cut-off for these calls is given here.

Series [1] relates to Human alphaherpesvirus 1. As to the kind of experiment: Antiviral activity against acyclovir-resistant thymidine kinase deficient HSV1 KOS infected in HEL assessed as inhibition of virus-induced cytopathicity after 3 days. The settings on record: Human alphaherpesvirus 1, KOS, 72 h. The class given is functional, organism-based. For orientation: Protection from cytopathic effect is a common read-out in antiviral testing.

The subject of series [2] is Sindbis virus. As to the kind of experiment: Antiviral activity against Sindbis virus infected in african green monkey Vero assessed as inhibition of virus-induced cytopathicity after 3 days. The class given is functional, organism-based. In outline: (§1)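 Confluent cell monolayers infected with 100 CCID50 of virus in the presence of test compound at 100, 20,... μM. Cytopathicity was scored once it was complete in untreated infected controls.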

For series [3], the system named is Human alphaherpesvirus 2. As to the kind of experiment: Antiviral activity against HSV2 G infected in HEL assessed as inhibition of virus-induced cytopathicity after 3 days. In kind it is functional, organism-based. To be noted: Human alphaherpesvirus 2, strain G, 72 h. The gist of the method:
as §1

Series [4] concerns Vesicular stomatitis virus. The series can be described thus: Antiviral activity against Vesicular stomatitis virus infected in human HeLa assessed as inhibition of virus-induced cytopathicity after 3 days. In kind it is functional, organism-based.
The subject of series [5] is Vaccinia virus. The series can be described thus: Antiviral activity against Vaccinia virus infected in HEL assessed as inhibition of virus-induced cytopathicity after 3 days. To be noted: Orthopoxvirus vaccinia, 72 h. The class given is functional, organism-based.
In series [6] the test system is Coxsackievirus B4. As to the kind of experiment: Antiviral activity against Coxsackievirus B4 infected in human HeLa assessed as inhibition of virus-induced cytopathicity after 3 days. The class given is functional, organism-based. In outline:
as §1

Series [7] concerns Respiratory syncytial virus. The series can be described thus: Antiviral activity against Respiratory syncytial virus infected in human HeLa assessed as inhibition of virus-induced cytopathicity after 3 days. The class given is functional, organism-based. The gist of the method:
as §1

Series [8] concerns Vesicular stomatitis virus. The series can be described thus: Antiviral activity against Vesicular stomatitis virus infected in MDCK assessed as inhibition of virus-induced cytopathicity after 3 days. The class given is functional, organism-based.
The test system of series [9] is Human alphaherpesvirus 1. The series can be described thus: Antiviral activity against HSV1 KOS infected in HEL assessed as inhibition of virus-induced cytopathicity after 3 days. In kind it is functional, organism-based. The settings on record: Human alphaherpesvirus 1, KOS, 72 h.
The subject of series [10] is Human respirovirus 3. As to the kind of experiment: Antiviral activity against Parainfluenza-3 virus infected in african green monkey Vero assessed as inhibition of virus-induced cytopathicity after 3 days. The class given is functional, organism-based. The gist of the method: as §1
Series [11] deals with Human alphaherpesvirus 3. The series can be described thus: Antiviral activity against VZV OKA expressing thymidine kinase infected in HEL cells assessed as inhibition of virus-induced cytopathogenicity after 3 days. In kind it is functional, cell-based. To be noted: Human alphaherpesvirus 3, strain Oka vaccine, 72 h.
Series [12] is described as follows: Cytotoxicity against HEL after 3 days. In kind it is cell-based. The settings on record: human, HEL cells. In outline:
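HEL cells were seeded at 5×10^3 cells/well and allowed to grow for 24 h, then given medium with varying compound concentrations. After 3 days at 37 °C, cells were counted with a Coulter counter.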

Series [13] is described as follows: Cytotoxicity against HEL assessed as minimum compound concentration causes microscopically detectable alteration of cell morphology after 3 days. The class given is cell-based. The settings on record: human, HEL cells.
Series [14] deals with Influenza A virus. As to the kind of experiment: Antiviral activity against Influenza A virus H1N1 infected in MDCK assessed as inhibition of virus-induced cytopathicity after 3 days. In kind it is functional, organism-based.
Series [15] relates to Mammalian orthoreovirus 1. The series can be described thus: Antiviral activity against Reovirus-1 infected in african green monkey Vero assessed as inhibition of virus-induced cytopathicity after 3 days. In kind it is functional, organism-based. In outline:
as §1

Series [16] relates to Human alphaherpesvirus 3. As to the kind of experiment: Antiviral activity against thymidine kinase-deficient VZV 07/1 infected in human HEL cells assessed as reduction of virus-induced cytopathogenicity after 3 days. The class given is functional, organism-based. The settings on record: Human alphaherpesvirus 3, 07/1, HEL, 72 h.
The subject of series [17] is Influenza A virus. The series can be described thus: Antiviral activity against Influenza A virus H3N2 infected in MDCK assessed as inhibition of virus-induced cytopathicity after 3 days. In kind it is functional, organism-based.
The test system of series [18] is Influenza B virus. The series can be described thus: Antiviral activity against Influenza B virus infected in MDCK assessed as inhibition of virus-induced cytopathicity after 3 days. The class given is functional, organism-based.
For series [19], the system named is Punta Toro virus. The series can be described thus: Antiviral activity against Punta Toro virus infected in african green monkey Vero assessed as inhibition of virus-induced cytopathicity after 3 days. In kind it is functional, organism-based. In outline:
as §1

As a reminder, the EC50 is the midpoint of the concentration-response curve. What is called CC50 is the concentration giving 50% cytotoxicity. `CC(C)c1ccc(Nc2ncnc3c2ncn3C/C=C/CP(=O)(OCOC(=O)C(C)(C)C)OCOC(=O)C(C)(C)C)cc1`: the EC50 in series [1] was above 100 µM; in [3] it was above 100 µM; in series [5], above 100 µM; in [9], above 100 µM; in [11] it was above 20 µM; in series [16] it was above 20 µM. The outcome in [2], in [4], in [6], in [7], in series [8] and in [10] was inactive. Besides, the outcome in [14], in [15], in [17], in [18] and in series [19] was inactive. This molecule also returned a CC50 at 72 h in [12] of 32.3 µM. Moreover, in [13], the MCC at 72 h was found to be 100 µM.
On to `CC(C)(C)C(=O)OCOP(=O)(C/C=C/Cn1cnc2c(=O)[nH]cnc21)OCOC(=O)C(C)(C)C`, for which the EC50 in [1] is above 100 µM; in series [3] it was above 100 µM; in series [5] it was above 100 µM; in [9], above 100 µM; in [11], above 100 µM; in series [16], above 20 µM. The outcome in series [2], in [4], in [6], in [7], in series [8] and in [10] was inactive. Moreover, the result in series [14], in [15], in series [17], in series [18] and in series [19] was inactive. In addition, the CC50 at 72 h in series [12] came to 51.9 µM. Also, the MCC at 72 h in series [13] was above 100 µM.
With `Nc1ccn(C[C@@H](CO)OCP(=O)(O)O)c(=O)n1` [CIDOFOVIR], the EC50 in series [3] turned out to be 1 µM; in series [5], 10 µM; in [9] it was 1.2 µM.
With `CC(C)(C)C(=O)OCOP(=O)(C/C=C/Cn1cnc2c(=O)n3cc[nH]c3nc21)OCOC(=O)C(C)(C)C`, the concentration for a half-maximal effect (EC50) in series [1] is above 100 µM; in [3], above 100 µM; in series [5], above 100 µM; in series [9] it was above 100 µM; in series [11], 17.3 µM; in series [16] it was 40.7 µM. For the same molecule, the outcome in series [2], in series [4], in series [6], in series [7], in series [8] and in series [10] was inactive. For the same molecule, the outcome in [14], in [15], in series [17], in series [18] and in series [19] was inactive. In addition, the MCC at 72 h in series [13] is above 100 µM.
`Nc1nc2c(ncn2COCCO)c(=O)[nH]1` [ACYCLOVIR]: the EC50 in [5] was above 250 µM. In addition, the CC50 at 72 h in series [12] is 134 µM. Further, in [13], the MCC at 72 h was above 100 µM.
On to `O=c1[nH]c(=O)n([C@H]2C[C@H](O)[C@@H](CO)O2)cc1/C=C/Br` [BRIVUDINE], for which the EC50 came out at 50 µM in series [3], 5 µM in [5] and 0.08 µM in series [9]. For the same molecule, in series [13], the MCC at 72 h is above 100 µM.
